Test results reported in article PMC6331719 (The EMBO Journal, 2018).

Key:
CFTR [1] = experiment: Proximity ligation assay CFTR / P31–43, Caco-2 cells; assay type: binding, human; settings: short pre-incubation
Outline: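 Caco-2 cells were pre-incubated up to 20 min with VX-770 (10 μM), then exposed to P31–43. Cells were fixed in 4% PFA for 15 min at room temperature and blocked with 0.1% Triton X-100/0.5% BSA. Primary antibodies were applied overnight at 4°C and Duolink probes (1:5) for 1 h at 37°C. Ligation, rolling-circle amplification, red detection and DAPI counterstain followed.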

wild‐type mouse CFTR = settings: ref Cui & McCarty, 2015; Cui et al, 2016; Zeng et al, 2017; cited from earlier work
[2] = tested on: CFTR (small intestine, BALB/c mice); experiment: Ussing chamber, small intestine of BALB/c mice; assay type: in vivo, mouse; settings: VX-770 i.p. 15 min prior to gliadin, 4 weeks
Outline: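 BALB/c mice on a gluten-free diet for ≥3 generations were given oral gliadin (5 mg daily for 1 week, then thrice weekly for 3 weeks) ± VX-770; n = 10 per group. Small intestine tissue was mounted in Ussing chambers with identical Ringer on both sides, at 37°C, stirred and gassed with 95% O2/5% CO2.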

BALB/c mice = experiment: Intestinal permeability; assay type: in vivo, mouse; settings: VX-770 i.p. prior to gliadin, 4 weeks
Outline: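 BALB/c mice kept ≥3 generations on a gluten-free diet were gavaged with gliadin (5 mg daily for 1 week, then thrice weekly for 3 weeks) ± intraperitoneal VX-770 15 min before; n = 10 per group. FITC-D4000 (600 mg/kg) was gavaged, and cardiac blood taken 1 h later. Plasma was diluted 1:1 in PBS and read at ex 485/em 528 nm against standards (50–0.312 μg/ml). Values are means ± SD of triplicate pooled samples.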

[3] = tested on: BALB/c mice small intestine; experiment: Small intestine transcript levels, BALB/c mice; assay type: in vivo, mouse; settings: VX-770 i.p. prior to gliadin
[4] = tested on: BALB/c mice small intestine; experiment: Small intestine protein markers; assay type: in vivo, mouse; settings: VX-770 i.p. prior to gliadin
TG2 and CFTR = experiment: Co-immunoprecipitation of TG2 and CFTR, Caco-2 cells; assay type: cell-based, human; settings: Caco-2, pre-treatment
Caco‐2 cells [5] = experiment: Epithelial stress / innate immune markers by immunoblot, Caco-2 cells; assay type: cell-based, human
IL‐15 (Caco‐2 cells) [6] = experiment: IL-15 in lower compartment of bidimensional culture; assay type: cell-based, human; settings: VX-770, P < 0.001 vs. peptide combination
celiac PBMC [7] = experiment: Caco-2 CFTR-KO / celiac PBMC co-culture, cytokine release; assay type: cell-based, human; settings: VX-770, P31–43 and P57–68 challenge
CFTR [8] = experiment: Co-immunoprecipitation of CFTR with biotinylated peptide, Caco-2 cells; assay type: binding, human; settings: short pre-incubation, Caco-2
celiac PBMC [9] = experiment: Caco-2 / celiac PBMC bidimensional co-culture, cytokine release; assay type: cell-based, human; settings: VX-770, P < 0.01
Caco‐2 cells [10] = experiment: Endosomal trafficking markers, Caco-2 cells; assay type: cell-based, human; settings: for Protection from P31–43 effects on BECN1, hVps34, UVRAG, Rab5, Rab7: Caco-2, pre-incubation with potentiator
Outline: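 Endosomal fractions isolated from treated and untreated Caco-2 cells. Rab5 and Rab7 immunoblotted, with EEA-1 as loading control. Densitometry reported as mean ± SD of triplicate independent experiments. Potentiator VX-770 used at 10 μM.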

TG2 = TG2 activity and TG2-catalysed crosslinking in Caco-2 cells; assay type: cell-based, human; settings: Caco-2, Ca2+ pulse, BAP incorporation
CFTR (Caco‐2 cells) = experiment: Ussing chamber, CFTR-dependent Cl- secretion in Caco-2 cells; assay type: cell-based, human; settings: for Protection against P31–43-mediated reduction of chloride current: pre-incubation up to 20 min, VX-770 10 μM, Vrx-532 20 μM
Outline: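 Caco-2 or T84 monolayers grown on 0.4-μm Transwells to 800–1,200 Ω cm2, then mounted in Ussing chambers. Ringer both sides, 37°C, gassed with 95% O2/5% CO2. Cells pretreated 3 h with peptides (20 μg/ml) or PT gliadin (500 μg/ml), or given bath peptides (100 μM, 3–5 min) after 100 μM amiloride. VX-770 10 μM for 5 min. Forskolin 20 μM; peak CFTRinh172-sensitive Isc.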

Caco‐2 cells [11] = experiment: F-actin confocal staining, Caco-2 cells; assay type: cell-based, human; settings: Caco-2, 24 h, VX-770
[12] = tested on: BALB/c mice small intestine; experiment: Small intestine cytokine protein levels; assay type: in vivo, mouse; settings: VX-770 i.p. prior to gliadin
Outline: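 BALB/c mice kept gluten-free for at least three generations, 10 weeks old, at least 10 per group. Oral gliadin or vehicle for 4 weeks (5 mg daily for 1 week, then thrice weekly for 3 weeks). Small-intestine homogenates assayed for IL-10 and TGF-β by ELISA, read in triplicate at 450 nm. Values normalised to Bradford protein.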

[13] = tested on: CFTR (Caco-2 and T84 cells); experiment: Iodide efflux by SPQ in intestinal epithelial cells; assay type: cell-based, human; settings: 20 min pre-treatment with potentiator, n = 3
CFTR (Caco-2 cells) = experiment: CFTR stability, ubiquitination and plasma membrane level, Caco-2 cells; assay type: cell-based, human; settings: Caco-2, pre-incubation with potentiator, 24 h
Outline: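 Caco-2 cells homogenised and spun at 2,300 × g for 15 min, then 16,000 × g for 1 h at 4°C. The membrane pellet was solubilised in Tris–HCl pH 7.4/EDTA buffer with 1% Triton X-100 and spun at 60,000 × g for 1 h to give the plasma-membrane fraction. Fraction used for IP or immunoblot against CFTR, ubiquitin, CHIP and related markers. Potentiator VX-770 at 10 μM.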

Caco‐2CFTR‐KO cells = experiment: IL-15 production and ERK1/2 phosphorylation, Caco-2 CFTR-KO cells; assay type: cell-based, human
NOD‐DQ8 mice = experiment: Gliadin-challenged NOD-DQ8 mice; assay type: in vivo, mouse; settings: gliadin 4 weeks, VX-770 i.p.
Outline: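 NOD.[…] AB0null mice expressing HLA-DQ8 (congenic NOD background), 10 per group. Oral gliadin or vehicle for 4 weeks: 5 mg daily for 1 week, then 5 mg thrice weekly for 3 weeks. VX-770 given intraperitoneally 15 min before each gliadin challenge.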

NOD mice = experiment: Gliadin-challenged NOD mice; assay type: in vivo, mouse; settings: gliadin after diabetes onset, VX-770 i.p.
Outline: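 Female NOD mice with diabetes (blood glucose > 250 mg/dl, monitored weekly) were used at 12–13 weeks. They were challenged orally with gliadin for 4 consecutive weeks. VX-770 was given intraperitoneally 15 min before each challenge. n = 10 mice per group.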

IL‐15 (Caco‐2 cells) [14] = experiment: IL-15 production; assay type: cell-based, human; settings: Caco-2, VX-770 pre-treatment, P < 0.001
[15] = tested on: duodenal biopsies from CD patients; experiment: Duodenal biopsies from CD patients, CD3+CD25+ cells in lamina propria; assay type: cell-based, human; settings: Vrx-532 20 μM, 3 h pre-incubation

CC(C)(C)c1cc(C(C)(C)C)c(NC(=O)c2c[nH]c3ccccc3c2=O)cc1O [VX‐770]
Effect of VX-770 on P31–43 interaction with CFTR (proximity ligation assay) (CFTR [1]): abolished the interaction of P31–43 with CFTR
Potentiation of wild-type mouse CFTR channel function (wild‐type mouse CFTR): potentiate the ion channel function of wild‐type mouse CFTR
CFTR function and protein expression, gliadin-sensitive mice [2]: prevented the gliadin‐induced decrease in CFTR function (Fig 5A) and protein expression
Intestinal permeability (BALB/c mice): prevented the gliadin‐induced increase in intestinal permeability
Rorc and Tbet [3]: downregulated upon VX‐770 treatment
NKG2D upregulation on intraepithelial lymphocytes [4]: counteracted
NLRP3 expression [4]: counteracted gliadin‐induced NLRP3 expression
TG2 protein levels [4]: opposed the ability of gliadin to increase TG2 protein levels
NHERF-1 depletion ([4]; 4 weeks): abrogated the depletion of NHERF‐1
Prevention of P31–43-induced TG2–CFTR interaction (TG2 and CFTR): abolished the P31–43‐induced interaction of TG2 and CFTR
Prevention of P31–43-induced NF-κB p65 translocation, NLRP3 expression, caspase-1 cleavage (Caco‐2 cells [5]; Caco-2, VX-770): prevented additional pro‐inflammatory P31–43 effects
Protection from P31–43-induced epithelial stress (PPARγ, phERK1/2, HSP70) (Caco‐2 cells [5]; Caco-2, pre-incubation with VX-770): protected Caco‐2 cells from signs of P31–43‐induced epithelial stress
Prevention of IL-15 accumulation (IL‐15 (Caco‐2 cells) [6]): prevented by VX‐770
Prevention of IFN-γ production with Caco-2 CFTR-KO (celiac PBMC [7]): failed to prevent the production of IFN‐γ by celiac PBMC
Effect of VX-770 on P31–43 interaction with CFTR (co-immunoprecipitation) (CFTR [8]): abolished the interaction of P31–43 with CFTR
IL-10 levels (celiac PBMC [9]): increased IL‐10 levels
Prevention of IFN-γ production (celiac PBMC [9]): prevented the production of IFN‐γ by PT gliadin or peptide combination
P31–43-mediated increase in CD71 cell surface expression (Caco‐2 cells [10]; Caco-2): blocked the P31–43‐mediated increase in the cell surface expression of transferrin receptor
Protection from P31–43 effects on BECN1, hVps34, UVRAG, Rab5, Rab7 (Caco‐2 cells [10]): counteracted
P31–43-induced CD71–SIgA interaction (Caco‐2 cells [10]; Caco-2 pre-incubated with SIgA 1 h at 4°C): abrogated the ability of P31–43 to increase the interaction of CD71 with SIgA
Effect on TG2-mediated transamidation reactions itself (TG2): no impact on TG2‐mediated transamidation reactions
Effect of VX-770 on chloride current when added after P31–43 (CFTR (Caco‐2 cells); P31–43 100 μM then VX-770 10 μM then Fsk): poorly active
Protection against P31–43-mediated reduction of chloride current (CFTR (Caco‐2 cells)): prevented
Formation of F-actin stress fibers induced by P31–43 (Caco‐2 cells [11]): negated the capacity of P31–43 to induce the formation of F‐actin stress fibers
IL-10 and TGF-β production [12]: improved IL‐10 and TGF‐β production
IL-21 expression [12]: inhibited the gliadin‐induced expression of IL‐21
IL-15, IL-17A and IFN-γ mRNA and protein ([12]; P < 0.001): prevented the gliadin‐induced upregulation of IL‐15, IL‐17A, and IFN‐γ mRNA
Protection of iodide efflux against P31–43 [13]: protecting intestinal epithelial cells against P31–43‐mediated CFTR inhibition
Prevention of P31–43 effects on CFTR stability / plasma membrane level (CFTR (Caco-2 cells)): prevented
IL-15 expression and ERK1/2 phosphorylation in CFTR-KO cells (Caco‐2CFTR‐KO cells): failed to modulate both IL‐15 expression and ERK1/2 phosphorylation in Caco‐2CFTR‐KO cells
Protective effects in NOD-DQ8 mice (NOD‐DQ8 mice): in NOD‐DQ8 mice as well
Protective effects in NOD mice (NOD mice): protective effects of VX‐770 were confirmed in NOD mice
P31–43-induced IL-15 production (IL‐15 (Caco‐2 cells) [14]): prevented the P31–43‐induced production of IL‐15

Cc1ccc(O)c(-c2cc(-c3ccccc3)n[nH]2)c1 [Vrx‐532]
Abrogation of gliadin-peptide-induced CD3+CD25+ cell increase [15]: highly effective in abrogating these effects of gliadin peptides
Protection from P31–43 effects on BECN1, hVps34, UVRAG, Rab5, Rab7 (Caco‐2 cells [10]): counteracted
Protection against P31–43-mediated reduction of chloride current (CFTR (Caco‐2 cells)): prevented
Protection of iodide efflux against P31–43 [13]: protecting intestinal epithelial cells against P31–43‐mediated CFTR inhibition
Prevention of P31–43 effects on CFTR stability / plasma membrane level (CFTR (Caco-2 cells)): prevented
